b-catenin transl: modulators of beta-catenin nuclear translocation, primary screen, imaging, HeLa cells, immunofluorescence, high-content; hit rate 0.3% among 190,000; AID 1665, 2009; nuclear translocation activity, % at 5 µM;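 active = nuclear translocation activity above 50% at 5 µM, with a well cell count of 50 or more; inconclusive = wells under 50 cells across six images, flagged as toxic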;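 also: per-cell ratio of nuclear to cytoplasmic median beta-catenin stain intensity; plate controls were DMSO negative control for no effect and GSK-3 inhibitor IX positive control for full effect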
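Test system: human HeLa cells, native beta-catenin. Compound dosing: 5 µM primary single dose, 0.1% DMSO, 0.02–20 µM confirmation series. Incubation: compound exposure 24 h at 37°C. Detection: beta-catenin immunostaining with DAPI counterstain, 20x imaging, 6 fields/well. Read-out basis: Nuclear/cytoplasmic beta-catenin signal ratio, % activation.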
ROMK primary: ROMK potassium channel modulators, primary screen, cell-based, thallium flux, MLSMR library. Tet-inducible ROMK, thallium flux fluorescence; actives lie on both sides. B-score at 10 µM. hit rate 2% among 130,000;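 active = signal ratio slope over the read window, or its plate-corrected B-score, at least 3 SD from the plate mean, either direction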;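 also: B-score of the F/F0 ratio slope over 7 to 12 s after thallium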
Target sequence (P48048 whole entry, looked up): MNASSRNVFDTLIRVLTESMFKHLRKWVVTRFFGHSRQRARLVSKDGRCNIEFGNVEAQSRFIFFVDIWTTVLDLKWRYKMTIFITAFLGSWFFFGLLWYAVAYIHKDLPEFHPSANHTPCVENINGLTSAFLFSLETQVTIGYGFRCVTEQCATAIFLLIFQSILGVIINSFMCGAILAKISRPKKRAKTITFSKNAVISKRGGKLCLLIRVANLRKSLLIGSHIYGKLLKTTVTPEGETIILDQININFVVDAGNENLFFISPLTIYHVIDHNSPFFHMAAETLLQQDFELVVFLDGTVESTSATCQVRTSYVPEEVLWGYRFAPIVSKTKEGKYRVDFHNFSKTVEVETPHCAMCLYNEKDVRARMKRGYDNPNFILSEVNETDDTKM
MT stabilize HCS: microtubule stabilizers in HeLa cells, primary screen, imaging, high-content imaging | HeLa tubulin immunostaining HCS, 24 h; share of cells brighter than vehicle mean+2SD | hit rate 0.83% among 200,000 | % tubulin-high responders, % at 10 µM;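 active = plate Z-score above 3 for both tubulin-high and condensed-nucleus cell shares, with cell loss under 80%, at 10 µM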;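 also: anti alpha tubulin signal scored within the nucleus-defined area of each cell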
ROMK hit retest: ROMK channel modulator hit retest, confirmation, cell-based, thallium flux, duplicate, resupplied hits; shares compounds with ROMK primary; fluorescence ratio; hits give low values; normalized thallium flux (F/F0 slope) at 10 µM; hit rate 54% among 3,000;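 active = Flux at 10 µM at least 3 SD below or above vehicle control mean in one or both replicates; inconclusive = no clear call, values can overlap the other calls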
* = called active by the depositor; u = inconclusive; x = no result given. Sampled rows, rich in hits. Any-hit rate of the full collection: about 1.9%.

SMILES	b-catenin transl	ROMK primary	MT stabilize HCS	ROMK hit retest
N#CC1=C(N)C(C#N)(C#N)[C@H](c2ccoc2)[C@H]2CN(Cc3ccccc3)CC=C12	4.9	x	2.6	x
CC(=O)Nc1ccc(S(=O)(=O)N2CCN(C34CC5CC(CC(C5)C3)C4)CC2)cc1	0.5	-0.822	3.3	x
CCOC(=O)C1C(=O)NC(c2ccccc2)=NC1c1ccc(Cl)cc1 (centres undefined)	1.1	x	1.4	x
CC1CCCCC1NC(=O)CN(C)S(=O)(=O)c1cccc2cccnc12 (centres undefined)	0.7	0.00959	x	x
CCOC(=O)N1CCC(N2CCCC(CO)(Cc3ccccc3C)C2)CC1 (centres undefined)	0.7	-0.907	1.9	x
Nc1c(N=Nc2ccccc2F)c(=O)[nH]n1-c1ccccc1	x	x	2.3	x
COc1ccc(C(=O)C[n+]2cccc(C)c2C)cc1[N+](=O)[O-]	-1.1	x	3.4	x
CCCCOC(=O)Cn1c(=N)n(CCC)c2ccccc21	-0.7	x	2.7	x
O=C1CC(c2ccccc2)CC2=C1C(c1ccccn1)Nc1ccccc1N2 (centres undefined)	-1.8	-2.37	0.6	x
Cc1ccc(NC(=O)CSc2ncc3ccccn23)cc1	3.0	-0.608	4.1	x
COc1cc(C)ccc1S(=O)(=O)N1CCCCCC1	0.4	0.691	0.6	x
COc1ccc(S(=O)(=O)NCC(c2cccnc2)N2CCN(c3ccccc3)CC2)cc1C (centres undefined)	2.3	-0.0922	2.9	x
COc1ccc(OCC(=O)Nc2ccccc2C(=O)N2CCOCC2)cc1	-1.6	2.97*	2.8	0.0804
CS(=O)(=O)c1ccc(S(=O)CC(=O)OCc2ccccc2)c([N+](=O)[O-])c1 (centres undefined)	1.9	-5.34*	4.2	0.0534*
Cn1cccc1/C=C1\SC(=Nc2cccc(O)c2)NC1=O	1.0	-2.27*	x	0.0746
CCOCC(=O)Nc1ccccc1C(=O)N1CCOCC1	0.6	-1.45	1.5	x
N#Cc1sc2nc(-c3ccccc3)cc(C(F)(F)F)c2c1N	-3.4	-4.43*	3.8	0.0632*
COc1cc(/C=C/[N+](=O)[O-])ccc1OCc1cccc(C(=O)O)c1	-0.2	-6.02*	1.3	0.0369*
COc1cc2c(cc1OC)C(C(=O)NCCN(C)C)C(c1cccs1)N(C)C2=O (centres undefined)	x	0.23	3.0	x
c1nc2n(n1)C1=C(CCCC1)C1(CCCCC1)N2	-1.5	0.198	3.1	x
CCCNC(=O)N1CCN(S(C)(=O)=O)CC1	-0.2	-0.217	3.0	x
O=S(Cc1cc(Oc2ccccc2)nc(-c2ccccc2)n1)c1ccccc1 (centres undefined)	0.1	x	1.6	x
Cc1ccc(NC(=O)CN(C)C(=S)NC2CC2)cc1	2.1	0.2	2.8	x
COc1ccc(OC)c(/C=C2\SC(=S)N(C(C(=O)O)c3ccccc3)C2=O)c1 (centres undefined)	-1.3	x	x	0.0517*
Cc1c(O)c2c3c(cccc3c1O)C(=O)N(c1ccccc1)C2=O	x	x	3.6	x
SMILES	b-catenin transl	ROMK primary	MT stabilize HCS	ROMK hit retest
CC1(C)CC(=O)C2=C(C1)NC(=O)CC2c1cc(F)ccc1F (centres undefined)	-0.1	0.738	1.2	x
NC(=O)c1ccccc1NC(=O)CCc1ccccc1	-0.4	x	4.8	0.0867
COC(=O)/C(=C\Nc1ccc(Oc2ccc(F)cc2F)nc1)NC(=O)c1ccccc1	1.6	x	x	x
COc1cc(/C=C2\C(=N)N3N=CSC3=NC2=O)cc(Br)c1OC(=O)c1ccco1	-0.9	-10*	3.2	0.0321*
Cc1cc(/C=C2/SC(=O)NC2=O)c(C)n1-c1ccc(N2CCOCC2)cc1	-1.2	-0.0825	2.2	x
CNc1ncnc2sc(-c3ccccc3)cc12	2.5	-0.996	7.2	x
O=c1[nH]c(C(Cl)Cl)nc2sc3c(c12)CCN(Cc1ccccc1)C3	x	-1.12	1.7	x

High-throughput results (PubChem BioAssay)
